The record followed here is PubChem BioAssay.

The source made the active and inactive calls.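 Rule for the calls, unless noted: active = GFP response above 150% of the DMSO level; inconclusive = fewer than 70 events counted for a yeast strain; inactive = the rest.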

Assay [1] in a line: hit retest on RPL19A-GFP reporter strain – cell-based, S. cerevisiae, flow cytometry, cherry picks, mother/daughter gates, confirmation (AID 2270;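 active = GFP response below 50% of the DMSO control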). The conditions noted are these: 3 h, at 10 µM, stronger effect = lower value, 100 = same GFP as DMSO wells. (A flow cytometer gives signals particle by particle.)
Assay [2] in a line: yeast TOR pathway reporter LAP4-GFP change – cell-based, cherry picks, flow cytometry, mother/daughter gates, confirmation (AID 2271;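 active = GFP response above 150% of the DMSO control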;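 note: ratio of sample to DMSO plate mean so 100% equals DMSO level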). The conditions noted are these: S. cerevisiae LAP4-GFP strain, 3 h, at 10 µM, stronger effect = higher value, 100 means same as DMSO control. A digest of the protocol:
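System – GFP-fusion yeast strain · Amount – 0.2 OD600 cells · Buffer or medium – SC growth medium · Dosing – single test-compound dose, 10 µM final · Schedule – 3 h treatment at 30 °C with rotation · Detection – GFP by flow cytometry · Read-out – per-gate (all, mother, daughter) GFP response vs DMSO · Benchmarks – positive rapamycin (400 ng/mL), negative DMSO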

Assay [3] is described as follows: TOR pathway reporter MEP2-GFP, retest of hits – S. cerevisiae, flow cytometry GFP, cherry picks, confirmation (AID 2272;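 active = GFP response above 150% of the DMSO control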;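 note: ratio of well signal to plate DMSO mean so 100% equals DMSO level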). To be noted: S. cerevisiae MEP2-GFP strain, 3 h, at 10 µM, stronger effect = higher value.
Assay [4] can be described thus: yeast AGP1-GFP fluorescence change, single-dose – cell-based, flow cytometry, S. cerevisiae, cherry picks, confirmation (AID 2273).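 Note: median GFP channel fluorescence over the whole cell population gate.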 To be noted: S. cerevisiae AGP1-GFP strain, 3 h, at 10 µM.
The nature of assay [5]: TOR pathway CIT2 reporter hit retest – S. cerevisiae, GFP fusion, cherry picks, mother/daughter gates, confirmation (AID 2274). To be noted: S. cerevisiae CIT2-GFP strain, flow cytometry, 3 h, at 10 µM, stronger effect = higher value.
[6] abbreviates: measured here: daughter cell gate.
[7] abbreviates: measured here: mother cell gate.
Where [8] appears, read: measured here: daughter cell gate response.
Where [9] appears, read: measured here: mother cell gate response.

On to `S=c1[nH]nc(NCCCN2CCOCC2)s1`, for which the GFP response vs DMSO was 96% (inactive) in assay [1], 97.1% in assay [1] (setting [6]), 95.1% in assay [1] (setting [7]) and 103% (inactive) in assay [3]. In addition, the GFP response relative to DMSO in assay [2] was 101% (inactive); in assay [2] (setting [8]), 101%; in assay [2] (setting [9]) it was 102%. The GFP response, % of DMSO in assay [4] was 106% (inactive); in assay [5], 102% (inactive); in assay [5] (setting [6]), 100%; in assay [5] (setting [7]) it was 103%.

Take `Cc1cc(NC(=O)c2cncc(Br)c2)ccc1NC(=O)c1cc2ccccc2o1`: the GFP response vs DMSO in assay [1] is 102% (inactive); in assay [1] (setting [6]), 100%; in assay [1] (setting [7]), 104%; in assay [3], 109% (inactive). The GFP response relative to DMSO was 90.2% (inactive) in assay [2], 87.9% in assay [2] (setting [8]) and 95.2% in assay [2] (setting [9]). Also, the GFP response, % of DMSO in assay [4] was 95% (inactive); in assay [5], 99.1% (inactive); in assay [5] (setting [6]), 98.1%; in assay [5] (setting [7]), 97.7%.

Consider `CCOc1ccc(-c2noc(-c3cccnc3)n2)cc1OC`, for which the GFP response vs DMSO in assay [1] was 97.2% (inactive); in assay [1] (setting [6]), 97.1%; in assay [1] (setting [7]) it was 96.4%; in assay [3], 100% (inactive). The GFP response relative to DMSO is 99.2% (inactive) in assay [2], 99.2% in assay [2] (setting [8]) and 98.3% in assay [2] (setting [9]). Besides, the GFP response, % of DMSO was 95.6% (inactive) in assay [4], 104% (inactive) in assay [5], 103% in assay [5] (setting [6]) and 98.5% in assay [5] (setting [7]).

For the compound `CCCOc1ccc(N2C(=O)CC(SCCN)C2=O)cc1` (stereo not drawn), the GFP response vs DMSO in assay [1] is 93.5% (inactive); in assay [1] (setting [6]), 92.9%; in assay [1] (setting [7]), 94.6%; in assay [3], 98.3% (inactive). The GFP response relative to DMSO in assay [2] was 101% (inactive); in assay [2] (setting [8]), 102%; in assay [2] (setting [9]), 99.3%. Further, the GFP response, % of DMSO in assay [4] is 92.3% (inactive); in assay [5], 98.3% (inactive); in assay [5] (setting [6]), 101%; in assay [5] (setting [7]), 96.1%.

For `Cc1nn(Cc2ccccc2Cl)c(C)c1C(=O)NCc1ccco1`, the GFP response vs DMSO in assay [1] was 99.3% (inactive); in assay [1] (setting [6]), 101%; in assay [1] (setting [7]), 98.8%; in assay [3], 99.3% (inactive). The results for the GFP response relative to DMSO in assay [2], in assay [2] (setting [8]) and in assay [2] (setting [9]) were 97.7% (inactive), 101% and 98.4%, respectively. For the same compound, the GFP response, % of DMSO was 99.3% (inactive) in assay [4], 98.6% (inactive) in assay [5], 99.3% in assay [5] (setting [6]) and 100% in assay [5] (setting [7]).

Turning to `O=C(O)Cc1sc(Nc2ccc(F)cc2)nc1-c1cccs1`, the GFP response vs DMSO in assay [1] is 97.6% (inactive); in assay [1] (setting [6]), 99.4%; in assay [1] (setting [7]), 97%; in assay [3], 110% (inactive). Moreover, the GFP response relative to DMSO in assay [2] was 129% (inactive); in assay [2] (setting [8]) it was 125%; in assay [2] (setting [9]), 135%. The GFP response, % of DMSO is 108% (inactive) in assay [4], 103% (inactive) in assay [5], 103% in assay [5] (setting [6]) and 103% in assay [5] (setting [7]).

Take `CCN(CC)c1ccc2cc(-c3nc4ccccc4[nH]3)c(=O)oc2c1`: the GFP response vs DMSO in assay [1] is 108% (inactive); in assay [1] (setting [6]), 106%; in assay [1] (setting [7]) it was 111%; in assay [3] it was 185% (active). Moreover, the values for the GFP response relative to DMSO in assay [2], in assay [2] (setting [8]) and in assay [2] (setting [9]) were 107% (inactive), 99.3% and 113%, respectively. Also, the GFP response, % of DMSO in assay [4] is 108% (inactive); in assay [5] it was 135% (inactive); in assay [5] (setting [6]), 132%; in assay [5] (setting [7]), 136%.

As for `CCN(CC)CCNC(=O)Cn1c(-c2ccccn2)nc2ccccc21`, the GFP response vs DMSO in assay [1] is 99.5% (inactive); in assay [1] (setting [6]) it was 98.1%; in assay [1] (setting [7]) it was 99.6%; in assay [3], 100% (inactive). Also, the GFP response relative to DMSO is 96.2% (inactive) in assay [2], 98.7% in assay [2] (setting [8]) and 98.3% in assay [2] (setting [9]). The GFP response, % of DMSO in assay [4] is 94.3% (inactive); in assay [5], 97.8% (inactive); in assay [5] (setting [6]), 96.5%; in assay [5] (setting [7]) it was 97.7%.
